# System: WISH cells
# Assay: MTT cytotoxicity assay, WISH normal cells
# Format: cell-based
# Details: read-out: IC50 ± SD, WISH (Normal cells)
# Outline: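 Cells obtained from the Egyptian National Cancer Institute and grown in RPMI-1640/DMEM with L-glutamine. Seeded at 5 × 10^4 cells/well in triplicate and treated at 0.1, 1, 10 and 100 μg/mL. Viability read by MTT on the second day with absorbance on a microplate reader. IC50 derived against control-group viability, recorded in triplicate, mean ± SD.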
structure (smiles),measurement,value
COc1cccc2c1C(=O)c1c(O)c3c(c(O)c1C2=O)C[C@@](O)(C(=O)CO)C[C@@H]3O[C@H]1C[C@H](N)[C@H](O)[C@H](C)O1 [Doxorubicin],IC50,56.5 ± 2.7 µM

# Source: paper PMC10448641 (ACS Omega, 2023)
